From ChEMBL document CHEMBL3997826, “Discovery and characterization of novel indole and 7-azaindole derivatives as inhibitors of β-amyloid-42 aggregation for the treatment of Alzheimer's disease” (Bioorg Med Chem Lett, 2017)
Each block holds one molecule with its values, some of them ahead of it.

Key:
[1] = biological target: T1, Amyloid-beta precursor protein (Homo sapiens, UniProt P05067); assay: Inhibition of HFIP-pretreated amyloid beta (1 to 42 residues) (unknown origin) aggregation at 1:10 protein to compound ratio after 24 hrs by ThT fluorescence assay relative to control; details: concentration not given here
Method in brief: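 A crude Aβ1-42 peptide film at 33 µM was mixed with compound at 330 µM, a 1:10 molar ratio, and aggregation was read by thioflavin-T fluorescence. Values are percent of the DMSO-only Aβ1-42 aggregation control, as the mean ± SD of two independent experiments.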

[2] = biological target: T1, Amyloid-beta precursor protein; assay: Inhibition of HFIP-pretreated amyloid beta (1 to 42 residues) (unknown origin) aggregation after 24 hrs by ThT fluorescence assay
[3] = Metabolic stability in human liver microsomes assessed as parent compound remaining after 1 hr; format: ADME, microsome; details: read-out: Stability
Method in brief: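 Compounds were incubated with human or mouse liver microsomes for 1 h at 37 °C. The read-out was the percentage of parent compound remaining.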

[4] = Permeability from apical to basolateral side in human Caco2 cells; format: ADME, cell-based; details: Caco-2, read-out: permeability
Method in brief: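 Apical-to-basolateral permeability was reported in cm/s. The efflux ratio was used to judge P-gp substrate status.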

Liver = assay: Drug metabolism in human liver microsomes assessed as oxidation of indole-3 position; format: ADME, microsome
[5] = Half life in human liver microsomes; format: ADME, microsome

T1 sequence (P05067 whole entry, the tested form may be a part): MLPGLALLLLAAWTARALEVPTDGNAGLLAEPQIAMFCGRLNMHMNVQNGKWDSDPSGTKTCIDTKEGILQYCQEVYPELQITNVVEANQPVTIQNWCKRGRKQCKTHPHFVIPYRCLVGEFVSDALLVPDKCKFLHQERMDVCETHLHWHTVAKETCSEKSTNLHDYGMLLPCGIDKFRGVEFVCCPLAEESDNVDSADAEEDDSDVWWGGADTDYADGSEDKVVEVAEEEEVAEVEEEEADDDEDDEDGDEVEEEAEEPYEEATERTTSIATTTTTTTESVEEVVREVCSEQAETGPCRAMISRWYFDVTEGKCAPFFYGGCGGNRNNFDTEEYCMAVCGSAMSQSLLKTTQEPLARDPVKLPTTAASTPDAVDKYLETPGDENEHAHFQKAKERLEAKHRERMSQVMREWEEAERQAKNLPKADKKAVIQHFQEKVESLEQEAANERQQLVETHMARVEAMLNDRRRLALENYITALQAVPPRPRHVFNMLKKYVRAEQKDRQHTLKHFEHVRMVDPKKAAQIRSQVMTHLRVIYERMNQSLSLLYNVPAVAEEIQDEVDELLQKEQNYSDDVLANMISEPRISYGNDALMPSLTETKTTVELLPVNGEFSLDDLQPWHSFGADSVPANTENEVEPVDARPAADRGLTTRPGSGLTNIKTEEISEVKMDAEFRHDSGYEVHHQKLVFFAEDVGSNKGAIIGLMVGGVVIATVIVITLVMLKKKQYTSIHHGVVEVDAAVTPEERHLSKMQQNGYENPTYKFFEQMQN

Compound: CN1CCC(c2c[nH]c3cc(Nc4ccc5[nH]cc(C6CCN(C)CC6)c5c4)ccc23)CC1
inhibition [1]: > 90% | IC50 [2]: 15.3 µM

Compound: COc1ccc(Nc2ccc3c(C4CCN(C)CC4)c[nH]c3c2)cc1OC
inhibition [1]: 81 to 93% | IC50 [2]: 25 µM

Compound: c1cc2c(C3CCNCC3)c[nH]c2cc1Nc1ccc2c(C3CCNCC3)c[nH]c2c1
remaining at 1 h [3]: 89% | inhibition [1]: > 90% | Papp A→B [4]: 0.01 ×10⁻⁶ cm/s

Compound: Fc1cc(F)cc(Nc2cnc3cc[nH]c3c2)c1
inhibition [1]: 52%

Compound: Fc1ccc(Nc2ccc3c(C4CCNCC4)c[nH]c3n2)cc1F
inhibition [1]: 81 to 93% | IC50 [2]: 30 µM

Compound: Fc1ccc(Nc2ccc3c(C4CCNCC4)c[nH]c3c2)cc1F
inhibition [1]: 81 to 93% | IC50 [2]: 24 µM

Compound: CN1CCC(c2c[nH]c3cc(Nc4ccc(F)c(F)c4)ccc23)CC1
inhibition [1]: 81 to 93% | IC50 [2]: 48 µM

Compound: c1cc2c(C3CCNCC3)c[nH]c2cc1Nc1ccc2c(C3CCNCC3)c[nH]c2n1
inhibition [1]: > 90% | IC50 [2]: 25.6 µM

Compound: Cn1cc(C2CCNCC2)c2ccc(Nc3ccc(F)c(F)c3)cc21
inhibition [1]: 81 to 93% | IC50 [2]: 42 µM

Compound: CN1CCC(c2c[nH]c3ccc(Nc4ccc5c(C6CCNCC6)c[nH]c5n4)cc23)CC1
remaining at 1 h [3]: 95% | inhibition [1]: > 90% | Papp A→B [4]: 0.02 ×10⁻⁶ cm/s

Compound: c1cc2c(C3CCNCC3)c[nH]c2cc1Nc1ccc2[nH]cc(C3CCNCC3)c2c1
inhibition [1]: > 90% | IC50 [2]: 26.6 µM

Compound: FC(F)(F)c1ccc(Nc2ccc3c(C4CCNCC4)c[nH]c3c2)cn1
inhibition [1]: 81 to 93% | IC50 [2]: 24 µM

Compound: CN1CCC(c2c[nH]c3cc(Nc4ccc5c(C6CCN(C)CC6)c[nH]c5c4)ccc23)CC1
inhibition [1]: > 90%

Compound: N#Cc1c[nH]c2nc(Nc3ccc4c(C5CCNCC5)c[nH]c4c3)ccc12
inhibition [1]: > 90% | IC50 [2]: 17.8 µM

More lines, now with the values ahead:

inhibition [1]: 48%
Compound: c1cc2ccc(NC3CCNCC3)nc2[nH]1

inhibition [1]: 96%
Compound: c1cc2ccc(Nc3ccc4cc[nH]c4c3)cc2[nH]1

inhibition [1]: 97%
Compound: c1cc2cc(Nc3ccc4cc[nH]c4n3)ccc2[nH]1

inhibition [1]: 75%
Compound: c1cc2ccc(Nc3ccc4cc[nH]c4n3)nc2[nH]1

inhibition [1]: 98% | Drug metabolism (Liver): Metabolite_Detected | half-life [5]: 11 min | IC50 [2]: 23.8 µM
Compound: c1cc2ncc(Nc3ccc4cc[nH]c4n3)cc2[nH]1

inhibition [1]: 75%
Compound: c1cc2ccc(Nc3ccc4cc[nH]c4n3)cc2[nH]1

inhibition [1]: 71%
Compound: c1ccc(Nc2ccc3cc[nH]c3n2)nc1

inhibition [1]: 52%
Compound: Fc1ccc(Nc2ccc3cc[nH]c3n2)cc1

inhibition [1]: 60%
Compound: Fc1cc(F)cc(Nc2ccc3cc[nH]c3n2)c1

inhibition [1]: 94%
Compound: c1cc2cc(Nc3ccc4cc[nH]c4c3)ccc2[nH]1

inhibition [1]: 86%
Compound: c1cc2cc(Nc3ccc4cc[nH]c4n3)cnc2[nH]1
